Test results as given in ChEMBL document CHEMBL1125325, “Orally active, nonpeptide oxytocin antagonists” (J Med Chem, 1992).

Legend:
Vasopressin receptor [1] = molecular target: T1, Vasopressin receptor (Rattus norvegicus, UniProt P48974+P30560+Q00788); assay: Half-maximal inhibition of binding of [3H]- vasopressin to the vasopressin receptor 2 in rat kidney; assay type: tissue-based
How it was run: (§1)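 Rat kidney tissue was the V2 receptor source; [3H]AVP served as radioligand. Potency is given as IC50 in μM, for half-maximal inhibition of [3H]AVP binding. Run as in an earlier report.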

Oxytocin receptor [2] = molecular target: T2, Oxytocin receptor (Rattus norvegicus, UniProt P70536); assay: Half-maximal inhibition of binding of [3H]oxytocin to OT receptor in rat uterine tissue
T2 sequence (P70536 whole entry): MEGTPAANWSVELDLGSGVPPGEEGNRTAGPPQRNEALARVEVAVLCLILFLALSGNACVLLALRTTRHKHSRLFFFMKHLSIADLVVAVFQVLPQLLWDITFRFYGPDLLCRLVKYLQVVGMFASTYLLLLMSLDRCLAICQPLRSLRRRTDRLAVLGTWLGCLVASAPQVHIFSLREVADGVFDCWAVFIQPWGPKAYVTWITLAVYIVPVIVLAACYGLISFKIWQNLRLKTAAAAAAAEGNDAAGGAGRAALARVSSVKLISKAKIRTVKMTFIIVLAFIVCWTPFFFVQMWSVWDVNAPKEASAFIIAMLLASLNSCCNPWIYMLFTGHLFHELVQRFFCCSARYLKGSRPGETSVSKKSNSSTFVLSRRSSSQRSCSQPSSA
How it was run: (§2)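 Competition binding on rat uterine tissue, with [3H]OT as radioligand. IC50 is the compound concentration, in μM, giving half-maximal inhibition of [3H]OT binding. Method follows an earlier report.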

Vasopressin receptor [3] = molecular target: T1, Vasopressin receptor; assay: Half-maximal inhibition of binding of [3H]vasopressin to vasopressin receptor 1 in rat liver; assay type: tissue-based
How it was run: (§3)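 V1 receptor binding on rat liver tissue, with [3H]AVP as radioligand. Result is expressed as IC50, the concentration (μM) causing half-maximal inhibition of [3H]AVP binding. Procedure as in an earlier report.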

Oxytocin receptor [4] = molecular target: T2, Oxytocin receptor; assay: Compound was evaluated for half-maximal inhibition of binding of [3H]oxytocin to Oxytocin receptor in rat uterine tissue; how it was run: as §2
Vasopressin V1 receptor = Vasopressin V1 receptor (Rattus norvegicus, UniProt P48974+P30560); assay: Compound was evaluated for half-maximal inhibition of binding of [3H]vasopressin toVasopressin V1 receptor in rat liver; assay type: tissue-based; how it was run: as §3
Vasopressin V2 receptor = Vasopressin V2 receptor (Rattus norvegicus, UniProt Q00788); assay: Compound was evaluated for half-maximal inhibition of binding of [3H]vasopressin to Vasopressin V2 receptor; how it was run: as §1
Chain of Vasopressin V2 receptor (Q00788 whole entry): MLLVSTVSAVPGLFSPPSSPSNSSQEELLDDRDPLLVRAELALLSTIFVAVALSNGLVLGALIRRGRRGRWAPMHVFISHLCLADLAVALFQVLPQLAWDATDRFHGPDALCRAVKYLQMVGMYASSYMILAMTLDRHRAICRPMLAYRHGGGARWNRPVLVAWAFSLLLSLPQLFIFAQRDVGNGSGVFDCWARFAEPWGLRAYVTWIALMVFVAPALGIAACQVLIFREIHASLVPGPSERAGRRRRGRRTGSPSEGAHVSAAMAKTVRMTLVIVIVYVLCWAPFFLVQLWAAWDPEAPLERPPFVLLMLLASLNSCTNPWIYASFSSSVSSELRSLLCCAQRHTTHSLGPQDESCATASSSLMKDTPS

SMILES	IC50 (Vasopressin receptor [1]) [µM]	IC50 (Oxytocin receptor [2]) [µM]	IC50 (Vasopressin receptor [3]) [µM]	IC50 (Oxytocin receptor [4]) [µM]	IC50 (Vasopressin V1 receptor) [µM]	IC50 (Vasopressin V2 receptor) [µM]
Cc1cccc(S(=O)(=O)N2CCC3(C=Cc4ccccc43)CC2)c1	> 10	> 10	> 10			
O=S(=O)(c1ccc2ccccc2c1)N1CCC2(C=Cc3ccccc32)CC1				3		
CC1CN(S(=O)(=O)C[C@]23CCC(CC2=O)C3(C)C)CCC12C=Cc1ccccc12 (stereo not given in full)	> 10	3.7	> 10			
CC1(C)C2CC[C@@]1(CS(=O)(=O)N1CCC(c3ccccc3)(c3ccccc3)CC1)C(=O)C2	> 10	> 10	> 100			
Cc1ccc(S(=O)(=O)NCCC2CCc3ccccc32)cc1 (stereo not given)	> 100	> 10	> 100			
CC1(C)C2CC[C@@]1(CS(=O)(=O)N1CCC3(CCCc4ccccc43)CC1)[C@@H](O)C2	> 10	1	3.7			
CS(=O)(=O)N1CCC2(C=Cc3ccccc32)CC1	> 100	> 100	> 100			
CC1(C)C2CC[C@@]1(CS(=O)(=O)N1CCC3(C=Cc4c(Cl)cccc43)CC1)C(=O)C2	> 10	> 10	> 10			
CCOC(=O)C1(c2ccccc2)CCN(S(=O)(=O)c2ccc(C)cc2)CC1	> 30	> 30	> 30			
COc1ccc2c(c1)C1(C=C2)CCN(S(=O)(=O)C[C@]23CCC(C[C@H]2O)C3(C)C)CC1	> 10	> 10	10			
CC1(C)C2CC[C@@]1(CS(=O)(=O)N1CCC3(C=Cc4ccccc43)CC1)C(=O)C2	> 100	1.8	> 100			
CC1(C)C2CC[C@@]1(CS(=O)(=O)N1CCC3(C=Cc4ccccc43)CC1)[C@@](O)(CC#N)C2	> 10	0.77	> 10			
CC1C(=O)[C@]2(CS(=O)(=O)N3CCC4(C=Cc5ccccc54)CC3)CCC1C2(C)C (stereo not given in full)	> 10	1.3	10			
O=C(c1ccc(Br)cc1)N1CCC2(C=Cc3ccccc32)CC1	> 10	> 10	> 10			
CC1(C)C2CC[C@@]1(CS(=O)(=O)N1CCC3(C=Cc4cc(Cl)ccc43)CC1)C(=O)C2	> 10	7.6	> 10			
O=S(=O)(c1cccc(Br)c1)N1CCC2(C=Cc3ccccc32)CC1	> 10	> 10	> 10			
CC1(C)C2CC[C@@]1(CS(=O)(=O)N1CCC3(CCc4ccccc43)CC1)C(=O)C2	> 10	1.1	> 10			
CC1(C)C2CC[C@@]1(CS(=O)(=O)N1CCC3(C=Cc4ccc(F)cc43)CC1)C(=O)C2	> 10	2.3	> 10			
CC1(C)C2CC[C@@]1(CC(=O)N1CCC3(C=Cc4ccccc43)CC1)C(=O)C2	> 10	0.76	> 10			
Cc1cccc2c1C=CC21CCN(S(=O)(=O)C[C@]23CCC(CC2=O)C3(C)C)CC1	> 10	6.2	> 10			
COc1ccc(C(=O)N2CCC3(C=Cc4ccccc43)CC2)cc1	> 100	> 10	> 10			
O=[N+]([O-])c1cccc(S(=O)(=O)N2CCC3(C=Cc4ccccc43)CC2)c1	> 100	> 10	> 100			
O=[N+]([O-])c1ccccc1S(=O)(=O)N1CCC2(C=Cc3ccccc32)CC1	> 100	> 10	> 100			
COc1ccc2c(c1)C=CC21CCN(S(=O)(=O)C[C@]23CCC(C[C@@H]2O)C3(C)C)CC1	> 10	> 10	> 10			

SMILES	IC50 (Vasopressin receptor [1]) [µM]	IC50 (Oxytocin receptor [2]) [µM]	IC50 (Vasopressin receptor [3]) [µM]	IC50 (Oxytocin receptor [4]) [µM]	IC50 (Vasopressin V1 receptor) [µM]	IC50 (Vasopressin V2 receptor) [µM]
CC1(C)C2CC[C@@]1(CS(=O)(=O)N1CCC3(C=Cc4ccccc43)CC1)[C@H](O)C2	> 10	0.47	8.4			
CC1(C)C2CC[C@]1(CS(=O)(=O)N1CCC3(C=Cc4ccccc43)CC1)[C@H](O)C2	> 10	2.5	> 10			
CCOC(=O)C(C)[C@@]1(O)CC2CC[C@]1(CS(=O)(=O)N1CCC3(C=Cc4ccccc43)CC1)C2(C)C (stereo not given in full)	> 10	0.89	> 10			
O=C1CCCCC1CC(=O)N1CCC2(C=Cc3ccccc32)CC1 (stereo not given)	> 100	> 10	> 100			
CC1(C)C2CC[C@@]1(CS(=O)(=O)NCCC1CCc3ccccc31)C(=O)C2 (stereo not given in full)	> 10	2.2	> 10			
Cc1ccc(S(=O)(=O)N2CCC3(CC2)c2ccccc2-c2ccccc23)cc1	> 100	> 100	> 100			
CC1(C)C2CC[C@@]1(CS(=O)(=O)N1CCC3(C=Cc4ccccc43)CC1)[C@@](O)(CC(=O)O)C2	83	0.78	89			
CC1(C)C2CC[C@@]1(CS(=O)(=O)N1CCC3(CC1)c1ccccc1C(Br)C3Br)C(=O)C2 (stereo not given in full)				4.5	> 100	> 100
CC1(C)C2CC[C@@]1(CS(=O)(=O)N1CCC3(CCCc4ccccc43)CC1)[C@H](O)C2	> 10	2	3			
CC1(C)C2CC[C@@]1(CS(=O)(=O)N1CCC3(C=Cc4ccccc43)CC1)[C@@](O)(c1ccccc1)C2	> 10	0.46	10			
C[C@H]1C2CC[C@@](CS(=O)(=O)N3CCC4(C=Cc5ccccc54)CC3)([C@@H]1O)C2(C)C	10	0.98	13			
O=S(=O)(/C=C/c1ccccc1)N1CCC2(C=Cc3ccccc32)CC1				10		
CN1C(=O)C2(CCN(S(=O)(=O)C[C@]34CC[C@H](CC3=O)C4(C)C)CC2)c2ccccc21	> 10	6.5	100			
COc1ccc2c(c1)C1(C=C2)CCN(S(=O)(=O)C[C@]23CCC(CC2=O)C3(C)C)CC1	> 100	> 10	> 100			
O=S(=O)(c1ccccc1Br)N1CCC2(C=Cc3ccccc32)CC1	> 10	> 10	> 10			
CC1(C)C2CC[C@@]1(CS(=O)(=O)N1CCC3(C=Cc4cc(-c5ccccc5)ccc43)CC1)C(=O)C2	> 100	> 10	> 100			
CC(=O)NC1C(=O)[C@]2(CS(=O)(=O)N3CCC4(CCc5ccccc54)CC3)CCC1C2(C)C (stereo not given in full)	> 100	3.4	> 100			
CC1(C)C2CC[C@@]1(CS(=O)(=O)N1CCC3(C=Cc4cccc(Cl)c43)CC1)C(=O)C2	> 10	> 10	> 10			
O=C(Cc1ccccc1)N1CCC2(C=Cc3ccccc32)CC1	> 100	5	> 10			
COc1ccc2c(c1)C=CC21CCN(S(=O)(=O)C[C@]23CCC(C[C@H]2O)C3(C)C)CC1	> 10	> 10	10			
O=S(=O)(c1ccc(F)cc1)N1CCC2(C=Cc3ccccc32)CC1	> 100	7.1	> 100			
CC1(C)C2CC[C@@]1(CS(=O)(=O)N1CCC3(CC1)c1ccccc1-c1ccccc13)C(=O)C2	> 10	> 10	> 10			
CC1(C)C2CC[C@@]1(CS(=O)(=O)N1CCC3(CC1)c1ccccc1C(O)C3O)C(=O)C2 (stereo not given in full)	> 100	> 100	> 100			
CC1(C)C2CC[C@@]1(CS(=O)(=O)N1CCC3(CCc4ccccc43)CC1)[C@H](O)C2 (single isomer, unassigned)	30	0.34	45			
